Laboratory results published in ChEMBL document CHEMBL4513216, “Probing the Open Global Health Chemical Diversity Library for Multistage-Active Starting Points for Next-Generation Antimalarials” (ACS Infect Dis, 2020).

System: not listed separately
Experiment: (§1) Toxicity liver stage against HepG2, at 10uM
Format: cell-based
Set-up: test concentration 10 uM, cell line HepG2-A16-CD81EGFP
Conditions: human, HepG2-A16-CD81EGFP cells; read-out: INHIBITION
Method in brief: (§2)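 Uninfected HepG2-A16-CD81EGFP cells, 3 × 10^3 per well, 1536-well, plated on prespotted compound at 10 μM final, parasite-free screening media added to match infected plates; puromycin 10 μM positive, DMSO 0.5% negative; run in parallel with 48 h PbLuc assay at 37 °C, 5% CO2; viability by CellTiter-Glo luminescence, normalized to controls.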
With `CCc1c(C)nn2c(O)cc(C3CCN(C(=O)c4ccccn4)C3)nc12` (configuration not stated) the cytotoxicity at 10 µM was 6.7%. With `CNC(=O)CN1CCN(C(=O)c2ccn(C)c(=O)c2)CC1` the cytotoxicity at 10 µM was -16%. `O=C(c1cc[nH]n1)N1CCc2ncnc(NCc3ccccn3)c2CC1` showed a cytotoxicity at 10 µM of -10.5%. Compound `Cn1nc(C2CN(C(=O)c3ccncc3)C2)c2nccnc21` has a cytotoxicity at 10 µM of -8.8%. With `CN(Cc1nccn1C)C(=O)c1cccc(CCC(C)(C)O)c1` the cytotoxicity at 10 µM was 1.26%. Compound `O=C(c1ccc(C2CCNC2)cc1)N1CCC(N2CCC(O)CC2)CC1` (configuration not stated) has a cytotoxicity at 10 µM of -7.62%. `CC(C)CCN1C[C@@H]2C[C@H](C(=O)NCC(C)C)[C@H](C1)O2` gave a cytotoxicity at 10 µM of 5.9%. Work on `Cc1noc(C2CCCN(C(=O)c3ccc(Cl)cc3F)C2)n1` (configuration not stated) yielded a cytotoxicity at 10 µM of -25.3%. In the case of `O[C@H]1CCCC[C@@H]1N1CCN(CCCc2ccc3c(c2)OCO3)CC1`, the cytotoxicity at 10 µM is reported as -3.69%. With `O=C1CN(c2ccc(CNC(=O)NCC3CCOC3)cc2)CCN1` (configuration not stated) the cytotoxicity at 10 µM was -1.96%. Compound `CCc1nnc2n1CCN(C(=O)c1cc3cc(C)ccc3[nH]1)C2` has a cytotoxicity at 10 µM of 0.893%. Work on `O=C(c1ccc2cccc(F)c2n1)N1CCN(CCn2cccc2)CC1` yielded a cytotoxicity at 10 µM of 13.5%. Compound `O=C(c1ccoc1)N1CC[C@@H](N2CCOCC2)[C@@H]1Cc1ccccc1` has a cytotoxicity at 10 µM of -82%. In the case of `c1cc(-c2c[nH]nc2C2CCCCC2)nc(N2CCCCCC2)n1`, the cytotoxicity at 10 µM is reported as 8.07%. `CC(Nc1ccc(Oc2cccc(C#N)c2)cc1)C(=O)NC1CC1` (configuration not stated) gave a cytotoxicity at 10 µM of 6.91%. Compound `CC(C)c1nc(CSc2nnc(-c3cccs3)n2CC(N)=O)no1` has a cytotoxicity at 10 µM of -142%. Compound `COc1ccc(C(=O)N2CCCC3(CCCC(=O)N3C)C2)cc1` (configuration not stated) has a cytotoxicity at 10 µM of -10.1%. Work on `COc1ccc(Br)c(C(=O)NCC2CCN(S(=O)(=O)C3CC3)CC2)c1` yielded a cytotoxicity at 10 µM of -24.3%. `Cc1nn(C2CCS(=O)(=O)C2)c(O)c1Cc1ccccc1Cl` (configuration not stated) gave a cytotoxicity at 10 µM of -45.7%. With `CC1CN(C)c2ccccc2CN1C(=O)NCc1ccon1` (configuration not stated) the cytotoxicity at 10 µM was 7.36%. Work on `O=C(NCCn1nc2ccccn2c1=O)c1cc(C2CC2)[nH]n1` yielded a cytotoxicity at 10 µM of 0.763%. `COc1cccc(CC(C)NC(=O)NCCc2cccnc2)c1` (configuration not stated) gave a cytotoxicity at 10 µM of -11%. In the case of `COCCN1CCC2(C1)CN(c1ncc(F)cn1)C2`, the cytotoxicity at 10 µM is reported as 4.68%. With `CCN(CC(=O)NCCc1nc(C)no1)Cc1ccc(Cl)cc1` the cytotoxicity at 10 µM was 2.27%. For `COc1ccc(-c2nc(C3CCNCC3)cc3c2ncn3C)cc1`, the cytotoxicity at 10 µM was -124%. With `Cc1cc(C(=O)N[C@H](C)c2onc(C)c2C(=O)O)c(C)o1` the cytotoxicity at 10 µM was 3.82%. For `Cc1ccc(S(=O)(=O)NC(=O)c2cc(S(C)(=O)=O)ccc2C)s1`, the cytotoxicity at 10 µM was 14.1%. With `O=C1[C@H]2CN(Cc3cccs3)C[C@H]2CN1CCN1CCCC1` the cytotoxicity at 10 µM was -12.7%. In the case of `CC(Cn1cccn1)NC(=O)CCC(=O)c1cccs1` (configuration not stated), the cytotoxicity at 10 µM is reported as -2.39%. In the case of `CCC(=O)N1CCC(c2nnc(Cn3cncn3)n2C2CC2)CC1`, the cytotoxicity at 10 µM is reported as -15.4%. Compound `CNc1ncc(-c2csc(NC(=O)C[C@H]3COCCN3)n2)cn1` has a cytotoxicity at 10 µM of -11.9%. `CN(C(=O)COc1ccc(F)cc1)[C@@H]1CS(=O)(=O)C[C@H]1O` gave a cytotoxicity at 10 µM of -2.62%. With `CC(C)(CO)CNC(=O)c1cc(-c2cc[nH]n2)n2ccccc12` the cytotoxicity at 10 µM was 20%. Compound `NC(=O)COc1ccc(CNC(=O)CN2CCc3ccccc32)cc1` has a cytotoxicity at 10 µM of -4.07%. `CN(CCn1nc2ccccn2c1=O)CC(=O)N(C)C1CCCCC1` gave a cytotoxicity at 10 µM of -138%. In the case of `CS(=O)(=O)N1CCN(c2cnnc(N3CCCC3)c2)CC1`, the cytotoxicity at 10 µM is reported as 2.24%. For `CN(CC(=O)N1CCC(Oc2ccc(C(F)(F)F)cn2)CC1)S(C)(=O)=O`, the cytotoxicity at 10 µM was 1.97%. In the case of `CCCN(CC1COc2ccccc2O1)C(=O)C1=NN(C)C(=O)CC1` (configuration not stated), the cytotoxicity at 10 µM is reported as -41%. In the case of `Cc1nc(-c2ccccc2)cc2nn(CC(N)=O)c(=O)n12`, the cytotoxicity at 10 µM is reported as 0.301%. `Cc1nc(N2CCCC2)nc2c1CCN(C(=O)C1CCCC1)CC2` gave a cytotoxicity at 10 µM of -0.265%. For `CN(c1ccccc1C(=O)O)S(=O)(=O)c1cccc2cccnc12`, the cytotoxicity at 10 µM was -0.996%. Work on `CN(Cc1ccsc1)C(=O)CN1CCOC(Cn2cncn2)C1` (configuration not stated) yielded a cytotoxicity at 10 µM of -1.14%. In the case of `CN(Cc1ccc(C#N)cc1)c1ncc(C(N)=O)cc1Cl`, the cytotoxicity at 10 µM is reported as 18.5%. For `OCC(O)CSCc1cn(-c2ccc(F)c(Cl)c2)nn1` (configuration not stated), the cytotoxicity at 10 µM was 9.51%. In the case of `CN(C)C(=O)c1nc(-c2ccc(S(C)(=O)=O)cc2)c2cnccn12`, the cytotoxicity at 10 µM is reported as 7.27%. `Cc1cccc(OCC(=O)N2CCN(C3CCOC3=O)CC2)c1C` (configuration not stated) showed a cytotoxicity at 10 µM of -15%. For `CC(C)CN1CCC(c2nc3ccc(NC(C)C)cn3n2)CC1`, the cytotoxicity at 10 µM was 1.13%. In the case of `CNS(=O)(=O)c1cccc(C(=O)N(C)Cc2ccsc2)c1`, the cytotoxicity at 10 µM is reported as 4.04%. In the case of `CCn1cc(C(=O)NCc2csc(C3CC3)n2)c(C)n1`, the cytotoxicity at 10 µM is reported as 27.4%. `CC(C)n1ncc2c1NC(=O)C(C#N)C21CCCC1` (configuration not stated) gave a cytotoxicity at 10 µM of -4.1%. `CCOC(=O)N1CCC(NC(C)c2ccccc2-n2cccn2)CC1` (configuration not stated) showed a cytotoxicity at 10 µM of -7.28%. For `CCN1CC2(CCNCC2)COc2ccccc2S1(=O)=O`, the cytotoxicity at 10 µM was -3.06%. Work on `Cc1nc(C)n(C2CCCN(C(=O)c3ccc(CN(C)C)cc3)C2)n1` (configuration not stated) yielded a cytotoxicity at 10 µM of -1.6%. Work on `CCN(CC(=O)Nc1cc(Cl)ccc1C)C(=O)c1ccncc1` yielded a cytotoxicity at 10 µM of -1.73%. `Cc1nn(C)c(Cl)c1C1CCCN1C(=O)c1cc[nH]n1` (configuration not stated) showed a cytotoxicity at 10 µM of -5.55%. Compound `CN(C)CCCN(C)C1CCN(c2cccc(-c3cscn3)c2)CC1` has a cytotoxicity at 10 µM of -5%. `COc1cccc(CN(Cc2ccco2)Cc2cnc(C)n2C)c1` showed a cytotoxicity at 10 µM of 3.65%. With `Cn1ccnc1CN(CCO)C(=O)c1nc2ccccc2s1` the cytotoxicity at 10 µM was 4.46%. `CS(=O)(=O)c1ccccc1-n1cc(NC(=O)CC2C=CCC2)cn1` (configuration not stated) showed a cytotoxicity at 10 µM of 1.78%. `CC(Cn1cccn1)C(=O)N1CCC(NS(C)(=O)=O)CC1` (configuration not stated) gave a cytotoxicity at 10 µM of -8.34%. `Cn1cnnc1C1CCCN(C(=O)c2n[nH]c3ccccc23)C1` (configuration not stated) showed a cytotoxicity at 10 µM of 0.914%. `CC(Cn1cccn1)NC(=O)NCc1ccc(S(C)(=O)=O)cc1` (configuration not stated) showed a cytotoxicity at 10 µM of 3.64%. Work on `Cc1nc(C(=O)N2CCN(S(C)(=O)=O)CC2)c(-c2ccccc2Cl)s1` yielded a cytotoxicity at 10 µM of 4.37%. `CS(=O)(=O)N1C[C@H](NC(=O)c2ccno2)[C@@H]2OCCC[C@@H]21` showed a cytotoxicity at 10 µM of -112%. With `Cn1cnc2c1CCN(CCS(=O)(=O)c1ccccc1)C2` the cytotoxicity at 10 µM was -3.32%. Work on `CCNC(=O)N1CCN(C(=O)c2cc(Cl)cc3cccnc23)CC1` yielded a cytotoxicity at 10 µM of -9.62%. For `O=C(CCn1nc(-c2cccs2)oc1=O)Nc1cccc(F)c1`, the cytotoxicity at 10 µM was -5.21%. Work on `Cc1nc(CN2CCCC2c2nc(C(C)C)no2)cs1` (configuration not stated) yielded a cytotoxicity at 10 µM of -9.7%. Compound `Cc1nc(C2CCCN(C(=O)c3scnc3C)C2)no1` (configuration not stated) has a cytotoxicity at 10 µM of -3.18%. For `CC(C)c1cc(N2CCC(CCC(=O)NC3CC3)CC2)n2nccc2n1`, the cytotoxicity at 10 µM was -9.12%. `CC1COCCN1C(=O)Nc1cnc2c(cnn2C(C)C)c1` (configuration not stated) showed a cytotoxicity at 10 µM of -2.21%. `CSCC(=O)N1C[C@@H](C)[C@](O)(C(C)C)C1` showed a cytotoxicity at 10 µM of 9.24%. Compound `COc1ncccc1C(=O)N1CCCC1c1nc(-c2ccccc2)n[nH]1` (configuration not stated) has a cytotoxicity at 10 µM of -8.76%. Compound `COc1ncc(-c2ccc(C(N)=O)cc2)c(OC)n1` has a cytotoxicity at 10 µM of -5.9%. With `CN(C)CC1(O)CCN(C(=O)c2cnc(-c3ccccn3)nc2)C1` (configuration not stated) the cytotoxicity at 10 µM was 4.82%. In the case of `CN1CCCN(CCCNC2CCc3cc4c(cc32)OCCO4)CC1` (configuration not stated), the cytotoxicity at 10 µM is reported as -3.68%.

System: HepG2
Experiment: as §1
Format: cell-based
Set-up: test concentration 10 uM, cell line HepG2-A16-CD81EGFP
Conditions: human, hepg2, 10 µM; 10 µM
Method in brief: as §2
`CCc1c(C)nn2c(O)cc(C3CCN(C(=O)c4ccccn4)C3)nc12` (configuration not stated) showed an INHIBITION of 4.85%.
